According to ChEMBL document CHEMBL5034013, “Discovery of VNRX-7145 (VNRX-5236 Etzadroxil): An Orally Bioavailable β-Lactamase Inhibitor for Enterobacterales Expressing Ambler Class A, C, and D Enzymes” (J Med Chem, 2021):

Experiments:
Klebsiella pneumoniae [1] = experiment: Antibacterial activity against Klebsiella pneumoniae expressing SHV-1/TEM-1/KPC-2 assessed as concentration required to restore ceftibuten activity incubated for 16 to 20 hrs in presence of 1 ug/ml ceftibuten by broth microdilution method; assay type: functional; conditions: time 16-20 hrs
[2] = Inhibition of bacterial beta-lactamase SHV-5 using cefotaxime as substrate preincubated for 15 mins followed by substrate addition and measured after 10 mins by spectrophotometric analysis; set-up: species or system Bacteria
Method in brief: (§1)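 IC50 is the mean of duplicate runs on separate days. A run was repeated automatically if it differed by more than 20% from the previous result.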

Escherichia coli [3] = experiment: Antibacterial activity against Escherichia coli 849121 expressing KPC assessed as concentration required to restore ceftibuten activity incubated for 16 to 20 hrs in presence of 1 ug/ml ceftibuten by broth microdilution method; assay type: functional; conditions: time 16-20 hrs
Klebsiella pneumoniae [4] = experiment: Antibacterial activity against Klebsiella pneumonia DOV expressing OXA-48 assessed as concentration required to restore ceftibuten activity incubated for 16 to 20 hrs in presence of 1 ug/ml ceftibuten by broth microdilution method; assay type: functional; conditions: time 16-20 hrs
Method in brief: (§2)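 Tested against a 25-strain challenge panel of clinical E. coli and K. pneumoniae isolates carrying ESBL (n = 5), KPC (n = 11), class C (n = 4) or OXA-48 (n = 5) β-lactamases. Ceftibuten was held at 1 μg/mL while the BLI concentration varied. The read-out was the BLI concentration that rescued ceftibuten activity.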

Escherichia coli [5] = experiment: Antibacterial activity against Escherichia coli expressing CTX-M-2 assessed as concentration required to restore ceftibuten activity incubated for 16 to 20 hrs in presence of 1 ug/ml ceftibuten by broth microdilution method; assay type: functional; conditions: time 16-20 hrs
[6] = Inhibition of bacterial beta-lactamase AmpC using nitrocefin as substrate preincubated for 15 mins followed by substrate addition and measured after 10 mins by spectrophotometric analysis; set-up: species or system Bacteria; method in brief: as §1
Klebsiella pneumoniae [7] = experiment: Antibacterial activity against Klebsiella pneumonia SI-C05 expressing OXA-48 assessed as concentration required to restore ceftibuten activity incubated for 16 to 20 hrs in presence of 1 ug/ml ceftibuten by broth microdilution method; assay type: functional; conditions: time 16-20 hrs; method in brief: as §2
Escherichia coli [8] = experiment: Antibacterial activity against Escherichia coli expressing TEM-1/SHV-12 assessed as concentration required to restore ceftibuten activity incubated for 16 to 20 hrs in presence of 1 ug/ml ceftibuten by broth microdilution method; assay type: functional; conditions: time 16-20 hrs
Klebsiella pneumoniae [9] = experiment: Antibacterial activity against Klebsiella pneumoniae expressing OXA-48 assessed as concentration required to restore ceftibuten activity incubated for 16 to 20 hrs in presence of 1 ug/ml ceftibuten by broth microdilution method; assay type: functional; conditions: time 16-20 hrs
Escherichia coli [10] = experiment: Antibacterial activity against Escherichia coli 664507 expressing OXA-48 assessed as concentration required to restore ceftibuten activity incubated for 16 to 20 hrs in presence of 1 ug/ml ceftibuten by broth microdilution method; assay type: functional; conditions: time 16-20 hrs; method in brief: as §2
Escherichia coli [11] = experiment: Antibacterial activity against Escherichia coli SI-P026TC expressing CMY-2/TEM-1 assessed as concentration required to restore ceftibuten activity incubated for 16 to 20 hrs in presence of 1 ug/ml ceftibuten by broth microdilution method; assay type: functional; conditions: time 16-20 hrs
Escherichia coli [12] = experiment: Antibacterial activity against Escherichia coli 664520 expressing OXA-48 assessed as concentration required to restore ceftibuten activity incubated for 16 to 20 hrs in presence of 1 ug/ml ceftibuten by broth microdilution method; assay type: functional; conditions: time 16-20 hrs; method in brief: as §2
Klebsiella pneumoniae [13] = experiment: Antibacterial activity against Klebsiella pneumoniae 196477 expressing AmpC/CMY-2/TEM-1/CTX-M-15 assessed as concentration required to restore ceftibuten activity incubated for 16 to 20 hrs in presence of 1 ug/ml ceftibuten by broth microdilution method; assay type: functional; conditions: time 16-20 hrs
Klebsiella pneumoniae [14] = experiment: Antibacterial activity against Klebsiella pneumoniae expressing SHV-5/KPC-2/TEM-1 assessed as concentration required to restore ceftibuten activity incubated for 16 to 20 hrs in presence of 1 ug/ml ceftibuten by broth microdilution method; assay type: functional; conditions: time 16-20 hrs
Klebsiella pneumoniae [15] = experiment: Antibacterial activity against Klebsiella pneumoniae expressing SHV-12/TEM-1/KPC-2/AmpC assessed as concentration required to restore ceftibuten activity incubated for 16 to 20 hrs in presence of 1 ug/ml ceftibuten by broth microdilution method; assay type: functional; conditions: time 16-20 hrs
Escherichia coli [16] = experiment: Antibacterial activity against Escherichia coli 786978 expressing KPC assessed as concentration required to restore ceftibuten activity incubated for 16 to 20 hrs in presence of 1 ug/ml ceftibuten by broth microdilution method; assay type: functional; conditions: time 16-20 hrs
Klebsiella pneumoniae [17] = experiment: Antibacterial activity against Klebsiella pneumoniae expressing SHV-11/TEM-1/KPC-3 assessed as concentration required to restore ceftibuten activity incubated for 16 to 20 hrs in presence of 1 ug/ml ceftibuten by broth microdilution method; assay type: functional; conditions: time 16-20 hrs
Klebsiella pneumoniae [18] = experiment: Antibacterial activity against Klebsiella pneumoniae expressing KPC-3/TEM-1/AmpC assessed as concentration required to restore ceftibuten activity incubated for 16 to 20 hrs in presence of 1 ug/ml ceftibuten by broth microdilution method; assay type: functional; conditions: time 16-20 hrs
Escherichia coli [19] = experiment: Antibacterial activity against Escherichia coli expressing CTX-M-15/TEM-1 assessed as concentration required to restore ceftibuten activity incubated for 16 to 20 hrs in presence of 1 ug/ml ceftibuten by broth microdilution method; assay type: functional; conditions: time 16-20 hrs
Escherichia coli [20] = experiment: Antibacterial activity against Escherichia coli J53 expressing SHV-5/TEM-1/AmpC assessed as concentration required to restore ceftibuten activity incubated for 16 to 20 hrs in presence of 1 ug/ml ceftibuten by broth microdilution method; assay type: functional; conditions: time 16-20 hrs
Klebsiella pneumoniae [21] = experiment: Antibacterial activity against Klebsiella pneumoniae 845661 expressing KPC assessed as concentration required to restore ceftibuten activity incubated for 16 to 20 hrs in presence of 1 ug/ml ceftibuten by broth microdilution method; assay type: functional; conditions: time 16-20 hrs
Klebsiella pneumoniae [22] = experiment: Antibacterial activity against Klebsiella pneumoniae 156309 expressing SHV-11/TEM-1/KPC-2 assessed as concentration required to restore ceftibuten activity incubated for 16 to 20 hrs in presence of 1 ug/ml ceftibuten by broth microdilution method; assay type: functional; conditions: time 16-20 hrs
Escherichia coli [23] = experiment: Antibacterial activity against Escherichia coli expressing AmpC/SHV-12/CTX-M-15/TEM-1 assessed as concentration required to restore ceftibuten activity incubated for 16 to 20 hrs in presence of 1 ug/ml ceftibuten by broth microdilution method; assay type: functional; conditions: time 16-20 hrs
Klebsiella pneumoniae [24] = experiment: Antibacterial activity against Klebsiella pneumonia 217917 expressing CMY-2/TEM-1 assessed as concentration required to restore ceftibuten activity incubated for 16 to 20 hrs in presence of 1 ug/ml ceftibuten by broth microdilution method; assay type: functional; conditions: time 16-20 hrs; method in brief: as §2
[25] = Inhibition of bacterial beta-lactamase KPC-2 using imipenem as substrate preincubated for 15 mins followed by substrate addition and measured after 10 mins by spectrophotometric analysis; set-up: species or system Bacteria; method in brief: as §1
Klebsiella pneumoniae [26] = experiment: Antibacterial activity against Klebsiella pneumoniae expressing SHV-12/TEM-1 assessed as concentration required to restore ceftibuten activity incubated for 16 to 20 hrs in presence of 1 ug/ml ceftibuten by broth microdilution method; assay type: functional; conditions: time 16-20 hrs
Klebsiella pneumoniae [27] = experiment: Antibacterial activity against Klebsiella pneumoniae expressing TEM-1/SHV-12 assessed as concentration required to restore ceftibuten activity incubated for 16 to 20 hrs in presence of 1 ug/ml ceftibuten by broth microdilution method; assay type: functional; conditions: time 16-20 hrs
[28] = Inhibition of bacterial beta-lactamase OXA-48 using nitrocefin as substrate preincubated for 15 mins followed by substrate addition and measured after 10 mins by spectrophotometric analysis; set-up: species or system Bacteria; method in brief: as §1
Klebsiella pneumoniae [29] = experiment: Antibacterial activity against Klebsiella pneumoniae 845670 expressing KPC assessed as concentration required to restore ceftibuten activity incubated for 16 to 20 hrs in presence of 1 ug/ml ceftibuten by broth microdilution method; assay type: functional; conditions: time 16-20 hrs
[30] = Oral bioavailability in monkey at 10 mg/kg administered as cassette dose measured by UPLC-MS/MS analysis; assay type: ADME, organism-based, Macaca mulatta; conditions: rhesus monkey, in vivo
Method in brief: (§3)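 Ester prodrugs are dosed orally. F is the percent absolute oral bioavailability of the parent boronate, corrected for the molecular-weight difference between prodrug and parent.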

[31] = Oral bioavailability in dog at 10 mg/kg administered as cassette dose measured by UPLC-MS/MS analysis; assay type: ADME, organism-based, Canis lupus familiaris; conditions: in vivo; method in brief: as §3
[32] = Oral bioavailability in mouse at 5 mg/kg administered as cassette dose measured by UPLC-MS/MS analysis; assay type: ADME, organism-based; conditions: in vivo; method in brief: as §3
[33] = Oral bioavailability in rat at 10 mg/kg administered as cassette dose measured by UPLC-MS/MS; assay type: ADME, organism-based; conditions: in vivo, 10 mg/kg, in the assay text read “measured” for “administered as cassette dose measured”
Method in brief: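 Ester prodrugs are given to rats by oral gavage, some as a cassette with another ester. F is the percent absolute oral bioavailability of the parent, corrected for the MW difference between prodrug and parent.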

Escherichia coli [34] = experiment: In vivo antibacterial activity against Escherichia coli expressing TEM-1/CTX-M-15 infected in C3H/HeJ mouse assessed as log10 reduction in CFU in bladder at 1 to 300 mg/kg, sc administered every 12 hrs for 3 days starting from 4 days post infection and measured at 7 days post infection (reference value: 5.8 log10CFU); assay type: functional; conditions: dose 1-300 mg/kg; time 3 day
Escherichia coli [35] = experiment: In vivo antibacterial activity against Escherichia coli expressing TEM-1/CTX-M-15 infected in C3H/HeJ mouse assessed as log10 reduction in CFU in kidney at 1 to 300 mg/kg, sc administered every 12 hrs for 3 days starting from 4 days post infection and measured at 7 days post infection (reference value: 6.7 log10CFU); assay type: functional; conditions: dose 1-300 mg/kg; time 3 day
Escherichia coli [36] = experiment: In vivo antibacterial activity against Escherichia coli expressing TEM-1/CTX-M-15 infected in C3H/HeJ mouse assessed as log10 reduction in CFU in urine at 1 to 300 mg/kg, sc administered every 12 hrs for 3 days starting from 4 days post infection and measured at 7 days post infection (reference value: 6.7 log10CFU); assay type: functional; conditions: dose 1-300 mg/kg; time 3 day

CC(=O)CCC(=O)N[C@H]1Cc2cccc(C(=O)O)c2OB1O
Activity (Klebsiella pneumoniae [1]): 4 µg/mL | IC50 [2]: 25 nM | Activity (Escherichia coli [3]): <=0.002 ug ml-1 | Activity (Klebsiella pneumoniae [4]): 0.06 µg/mL | Activity (Escherichia coli [5]): <=0.002 ug ml-1 | IC50 [6]: 8 nM | Activity (Klebsiella pneumoniae [7]): 0.06 µg/mL | Activity (Escherichia coli [8]): 0.016 µg/mL | Activity (Klebsiella pneumoniae [9]): 4 µg/mL | Activity (Escherichia coli [10]): 0.06 µg/mL | Activity (Escherichia coli [11]): 0.5 µg/mL | Activity (Escherichia coli [12]): 4 µg/mL | Activity (Klebsiella pneumoniae [13]): 0.06 µg/mL | Activity (Klebsiella pneumoniae [14]): <=0.002 ug ml-1 | Activity (Klebsiella pneumoniae [15]): 0.5 µg/mL | Activity (Escherichia coli [16]): 1 µg/mL | Activity (Klebsiella pneumoniae [17]): 0.25 µg/mL | Activity (Klebsiella pneumoniae [18]): 0.5 µg/mL | Activity (Escherichia coli [19]): 0.12 µg/mL | Activity (Escherichia coli [20]): 0.03 µg/mL | Activity (Klebsiella pneumoniae [21]): 4 µg/mL | Activity (Klebsiella pneumoniae [22]): 2 µg/mL | Activity (Escherichia coli [23]): 0.016 µg/mL | Activity (Klebsiella pneumoniae [24]): 0.12 µg/mL | IC50 [25]: 116 nM | Activity (Klebsiella pneumoniae [26]): 0.06 µg/mL | Activity (Klebsiella pneumoniae [27]): 0.016 µg/mL | IC50 [28]: 1450 nM | Activity (Klebsiella pneumoniae [29]): <=0.002 ug ml-1

CCC(=O)N[C@H]1Cc2cccc(C(=O)OCOC(=O)C(C)(C)C)c2OB1O
bioavailability [30]: 52% | bioavailability [31]: 42% | bioavailability [32]: 42% | bioavailability [33]: 99%

Nc1nc(/C(=C/CC(=O)O)C(=O)N[C@@H]2C(=O)N3C(C(=O)O)=CCS[C@H]23)cs1 [CEFTIBUTEN]
Activity (Escherichia coli [34]): 2 log10CFU/ml | Activity (Klebsiella pneumoniae [9]): 256 µg/mL | Activity (Escherichia coli [10]): 128 µg/mL | Activity (Klebsiella pneumoniae [13]): 4 µg/mL | Activity (Escherichia coli [16]): 8 µg/mL | Activity (Escherichia coli [19]): 128 µg/mL | Activity (Escherichia coli [20]): 256 µg/mL | Activity (Klebsiella pneumoniae [22]): 256 µg/mL | Activity (Escherichia coli [35]): 2 log10CFU/ml | Activity (Klebsiella pneumoniae [26]): 32 µg/mL | Activity (Escherichia coli [36]): 2 log10CFU/ml
